Measured values taken from ChEMBL document CHEMBL1145495, “Polyamine effects on antibiotic susceptibility in bacteria” (2007).
In brackets after ≈: the same amount, converted by molar mass. Activity calls are given as the source filed them. No cut-off for these calls is given here.

Key:
Escherichia coli [1] = assay: Antibacterial activity against Escherichia coli N818 delta acrA mutant assessed as inhibition of AcrAB efflux pump after 14 to 16 hrs by broth dilution method; assay type: functional
How it was run: (§1)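 CLSI broth dilution in cation-adjusted Mueller-Hinton broth with serial twofold dilutions, with or without spermine or spermidine added. Overnight cultures were diluted in saline to OD600 0.1–0.12, and about 10^5 CFU were inoculated. Incubation was 14–16 h at 37°C. MIC was confirmed in three independent experiments. E. coli acrA mutants were tested with 1 mM spermine; P. aeruginosa isolates with 1 mM spermine or 20 mM spermidine.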

Pseudomonas aeruginosa [2] = assay: Antibacterial activity against Pseudomonas aeruginosa M38100B after 14 to 16 hrs by broth dilution method; assay type: functional
Pseudomonas aeruginosa [3] = assay: Antibacterial activity against Pseudomonas aeruginosa T6268 after 14 to 16 hrs by broth dilution method; assay type: functional
Pseudomonas aeruginosa [4] = assay: Antibacterial activity against Pseudomonas aeruginosa T2095 after 14 to 16 hrs by broth dilution method; assay type: functional
Salmonella typhimurium = assay: Antibacterial activity against Salmonella enterica serovar Typhimurium LT2 after 14 to 16 hrs by broth dilution method; assay type: functional, Salmonella enterica subsp. enterica serovar Typhimurium
Pseudomonas aeruginosa [5] = assay: Antibacterial activity against Pseudomonas aeruginosa F4980 after 14 to 16 hrs by broth dilution method; assay type: functional; how it was run: as §1
Staphylococcus aureus [6] = assay: Antibacterial activity against Staphylococcus aureus ATCC 3556 after 14 to 16 hrs by broth dilution method; assay type: functional
Pseudomonas aeruginosa [7] = assay: Antibacterial activity against Pseudomonas aeruginosa M37310 after 14 to 16 hrs by broth dilution method; assay type: functional
Pseudomonas aeruginosa [8] = assay: Antibacterial activity against streptomycin-resistant Pseudomonas aeruginosa DK100 after 14 to 16 hrs by broth dilution method; assay type: functional; how it was run: as §1
Staphylococcus aureus [9] = assay: Antibacterial activity against Staphylococcus aureus Mu50 after 14 to 16 hrs by broth dilution method; assay type: functional
Escherichia coli [10] = assay: Antibacterial activity against Escherichia coli K10 after 14 to 16 hrs by broth dilution method; assay type: functional
Escherichia coli [11] = assay: Antibacterial activity against Escherichia coli C921-61 after 14 to 16 hrs by broth dilution method; assay type: functional
Pseudomonas aeruginosa [12] = assay: Antibacterial activity against Pseudomonas aeruginosa M38100A after 14 to 16 hrs by broth dilution method; assay type: functional
Pseudomonas aeruginosa [13] = assay: Antibacterial activity against streptomycin and gentamycin-resistant Pseudomonas aeruginosa DK101 containing oprD mutant after 14 to 16 hrs by broth dilution method; assay type: functional; how it was run: as §1
Pseudomonas aeruginosa [14] = assay: Antibacterial activity against Pseudomonas aeruginosa PAO1 after 14 to 16 hrs by broth dilution method; assay type: functional
Escherichia coli [15] = assay: Antibacterial activity against Escherichia coli N43 acrA mutant assessed as inhibition of AcrAB efflux pump after 14 to 16 hrs by broth dilution method; assay type: functional; how it was run: as §1
Pseudomonas aeruginosa [16] = assay: Antibacterial activity against Pseudomonas aeruginosa H4563 after 14 to 16 hrs by broth dilution method; assay type: functional
Pseudomonas aeruginosa [17] = assay: Antibacterial activity against Pseudomonas aeruginosa F66336 after 14 to 16 hrs by broth dilution method; assay type: functional
Pseudomonas aeruginosa [18] = assay: Antibacterial activity against Pseudomonas aeruginosa PAO1 assessed as inhibition of bacterial population at 64 ug/ml after 48 hrs; assay type: functional, organism-based
How it was run: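 Population analysis: overnight 37°C cultures adjusted to 1 x 10^8 to 5 x 10^8 CFU/ml, diluted, 100 µl spread on LB plates with twofold serial dilutions of antibiotic with or without 1 mM spermine, plus LB alone; colonies counted after 48 h at 37°C; triplicate experiments.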

Pseudomonas aeruginosa [19] = assay: Antibacterial activity against Pseudomonas aeruginosa T5177 after 14 to 16 hrs by broth dilution method; assay type: functional; how it was run: as §1
Staphylococcus aureus [20] = assay: Antibacterial activity against Staphylococcus aureus N315 after 14 to 16 hrs by broth dilution method; assay type: functional; how it was run: as §1
Escherichia coli [21] = assay: Antibacterial activity against Escherichia coli W4573 assessed as inhibition of AcrAB efflux pump after 14 to 16 hrs by broth dilution method; assay type: functional
Pseudomonas aeruginosa [22] = assay: Antibacterial activity against Pseudomonas aeruginosa T15464 after 14 to 16 hrs by broth dilution method; assay type: functional; how it was run: as §1
Pseudomonas aeruginosa [23] = assay: Antibacterial activity against Pseudomonas aeruginosa M22152 after 14 to 16 hrs by broth dilution method; assay type: functional; how it was run: as §1
Escherichia coli [24] = assay: Antibacterial activity against Escherichia coli K12 after 14 to 16 hrs by broth dilution method; assay type: functional
Pseudomonas aeruginosa [25] = assay: Antibacterial activity against Pseudomonas aeruginosa DK101 containing pAU48 expressing oprD after 14 to 16 hrs by broth dilution method; assay type: functional
Staphylococcus aureus [26] = assay: Antibacterial activity against Staphylococcus aureus Mu50 assessed as inhibition of bacterial population at greater than 512 ug/ml after 48 hrs; assay type: functional, organism-based
Staphylococcus aureus [27] = assay: Antibacterial activity against Staphylococcus aureus N315 at 20 ug/ml after 12 hrs by time kill assay; assay type: functional, organism-based
How it was run: (§2)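 Time-kill: overnight MH broth cultures were diluted in saline to OD600 0.08–0.12, and 1 x 10^5 to 5 x 10^5 CFU went into 1 ml MH broth with or without antibiotic and/or 1 mM spermine. Static incubation at 37°C. Timed 100 µl aliquots were plated on LB neat or after 10-fold dilutions, and colonies counted after 18–24 h at 37°C.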

Staphylococcus aureus [28] = assay: Antibacterial activity against Staphylococcus aureus Mu50 at 20 ug/ml after 12 hrs by time kill assay; assay type: functional, organism-based; how it was run: as §2
Staphylococcus aureus [29] = assay: Antibacterial activity against Staphylococcus aureus Mu50 assessed as inhibition of bacterial population at 128 ug/ml after 48 hrs; assay type: functional, organism-based

## CC1(C)S[C@@H]2[C@H](NC(=O)C(C(=O)O)c3ccccc3)C(=O)N2[C@H]1C(=O)O (stereo partly specified) [CARBENICILLIN]
Escherichia coli [1]
  MIC: 2 µg/mL (≈ 5.29 µM)
Pseudomonas aeruginosa [2]
  MIC: 1020 µg/mL (≈ 2710 µM)
Pseudomonas aeruginosa [3]
  MIC: 16 µg/mL (≈ 42.3 µM)
Pseudomonas aeruginosa [4]
  MIC: 256 µg/mL (≈ 677 µM)
Salmonella typhimurium
  MIC: 8 µg/mL (≈ 21.1 µM)
Pseudomonas aeruginosa [5]
  MIC: 256 µg/mL (≈ 677 µM)
Staphylococcus aureus [6]
  MIC: 1 µg/mL (≈ 2.64 µM)
Pseudomonas aeruginosa [7]
  MIC: 1020 µg/mL (≈ 2710 µM)
Pseudomonas aeruginosa [8]
  MIC: 64 µg/mL (≈ 169 µM)
Staphylococcus aureus [9]
  MIC: ≥ 512 µg/mL
Escherichia coli [10]
  MIC: 32 µg/mL (≈ 84.6 µM)
Escherichia coli [11]
  MIC: 16 µg/mL (≈ 42.3 µM)
Pseudomonas aeruginosa [12]
  MIC: 16 µg/mL (≈ 42.3 µM)
Pseudomonas aeruginosa [13]
  MIC: 64 µg/mL (≈ 169 µM)
Pseudomonas aeruginosa [14]
  MIC: 64 µg/mL (≈ 169 µM)
Escherichia coli [15]
  MIC: 4 µg/mL (≈ 10.6 µM)
Pseudomonas aeruginosa [16]
  MIC: > 1020 µg/mL
Pseudomonas aeruginosa [17]
  MIC: 256 µg/mL (≈ 677 µM)
Pseudomonas aeruginosa [18]
  Activity: Active
Pseudomonas aeruginosa [19]
  MIC: > 1020 µg/mL
Staphylococcus aureus [20]
  MIC: 32 µg/mL (≈ 84.6 µM)
Escherichia coli [21]
  MIC: 16 µg/mL (≈ 42.3 µM)
Pseudomonas aeruginosa [22]
  MIC: > 1020 µg/mL
Pseudomonas aeruginosa [23]
  MIC: > 1020 µg/mL
Escherichia coli [24]
  MIC: 16 µg/mL (≈ 42.3 µM)
Pseudomonas aeruginosa [25]
  MIC: 64 µg/mL (≈ 169 µM)

## Cc1onc(-c2ccccc2)c1C(=O)N[C@@H]1C(=O)N2[C@@H]1SC(C)(C)[C@@H]2C(=O)O [OXACILLIN]
Staphylococcus aureus [26]
  Activity: Active
Salmonella typhimurium
  MIC: 256 µg/mL (≈ 638 µM)
Staphylococcus aureus [27]
  Activity: inactive
Staphylococcus aureus [6]
  MIC: 0.12 µg/mL (≈ 0.299 µM)
Staphylococcus aureus [9]
  MIC: 512 µg/mL (≈ 1280 µM)
Escherichia coli [11]
  MIC: 512 µg/mL (≈ 1280 µM)
Staphylococcus aureus [20]
  MIC: 16 µg/mL (≈ 39.9 µM)
Staphylococcus aureus [28]
  Activity: inactive
Staphylococcus aureus [29]
  Activity: inactive
Escherichia coli [24]
  MIC: 512 µg/mL (≈ 1280 µM)
